Most compounds without a hit are left out; they make up all but 2.9% or so of the library.
E-sel inducer: E-selectin induction in HUVECs, primary screen, imaging, HUVEC, immunofluorescence imaging, single point. P16581. normalized: neutral wells 0, TNF-alpha wells 100. activation, % at 7.58 µM. hit rate 0.37% among 260,000. AID 686992, 2013;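 active = mean E-selectin-positive cell signal at least 10% of the positive control, reached in at least 60% of replicates, without over 20% cell loss; inconclusive = no rule given, readout overlaps actives, possibly toxicity-flagged; inactive = the rest, including those meeting only one limit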
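System: HUVEC, human umbilical vein endothelial cells; quantity: 3,000 cells/well; buffer or medium: EGM-2 medium, gelatin-coated wells; dosing: single-point compound dose; detection: immunofluorescence imaging; evaluation: % PE-positive cells; benchmarks: TNF-alpha, DMSO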
SIRT5 inh: SIRT5 desuccinylase inhibitors, primary screen, biochemical, fluorescence imaging, single point, set 5; Purified SirT5, succinyl-peptide AMC, trypsin-coupled fluorescence; inhibition, % at 15 µM; NAD-dependent protein deacylase sirtuin-5, mitochondrial (Homo sapiens), Q9NXA8; hit rate 1.1% among 330,000; in the data active = inhibition above about 15%; inconclusive = no clear call, values can overlap the other calls
Target sequence (Q9NXA8 whole entry, looked up): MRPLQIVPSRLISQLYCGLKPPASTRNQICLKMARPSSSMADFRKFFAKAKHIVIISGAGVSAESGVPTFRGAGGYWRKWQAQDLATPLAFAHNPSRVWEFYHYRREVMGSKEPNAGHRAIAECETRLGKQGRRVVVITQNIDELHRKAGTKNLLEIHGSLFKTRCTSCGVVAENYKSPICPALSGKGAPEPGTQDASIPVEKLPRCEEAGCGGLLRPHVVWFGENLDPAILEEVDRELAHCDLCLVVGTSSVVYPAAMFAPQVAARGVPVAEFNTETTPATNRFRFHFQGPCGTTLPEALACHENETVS
DENV2 CPE: inhibitors of DENV2 cytopathic effect, primary screen, cell-based, plate reader, single concentration | hit rate 1.7% among 350,000 | CPE inhibition, % at 9.99 µM | DENV2-infected cells, cytopathic effect rescue | AID 651640, 2012; in the data active = CPE inhibition above about 20%, passing the limit was not always enough; inconclusive = no clear call, values can overlap the other calls; tested in BHK-21 cells;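 note: 0% = median of neutral control wells and 100% = median of positive control wells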
* hit, by the source's call; ? = inconclusive; nt = not tested or not shown; ! = not confirmed by another sample.

SMILES	E-sel inducer	SIRT5 inh	DENV2 CPE
CCN(c1ccccc1)S(=O)(=O)c1ccc(OC)c(NC(=O)CN2C(=O)NC(C)(C)C2=O)c1	nt	1	?
CCN1[C@@H]2c3ccc(C4=CCCCC4)c(=O)n3C[C@H]1[C@H](CO)[C@H]2C(=O)NCc1ccccn1	0	-15	13
Cc1ccc(S(=O)(=O)N2CCCNCC2)cc1	0	-4	23*
C[C@H]1CN([C@@H](C)CO)S(=O)(=O)c2ccc(C3=CCCCC3)cc2O[C@@H]1CN(C)S(=O)(=O)c1ccc(F)cc1	0	33*	-4
COc1cccc(/C=C2\Oc3cc(OCC(=O)N4CCCC4)ccc3C2=O)c1OC	nt	7	6
Cc1c(NC(C)C)c(=O)n(-c2ccccc2)n1C	0	1	0
O=C(NCc1cccc(Cl)c1)C1CCC(=O)N(CCCN2CCOCC2)C1 (stereo not drawn)	nt	-1	-2
Fc1cccc(Cl)c1CSc1ccc(-c2cccnc2)nn1	0	-1	-7
C[C@H](CO)N1C[C@H](C)[C@H](CN(C)Cc2ccc(C(F)(F)F)cc2)Oc2ccc(NS(=O)(=O)c3cccs3)cc2C1=O	13	16*	-5
C[C@H]1CN([C@@H](C)CO)C(=O)c2cc(NC(=O)Cn3cnnn3)ccc2O[C@H]1CN(C)S(=O)(=O)c1ccc(F)cc1	0	11	2
COc1ccc(-c2[nH]ncc2CN2CCSCC2)c(OC)c1	1	-2	-2
C[C@H](CO)N1C[C@H](C)[C@@H](CN(C)S(=O)(=O)c2ccc(Cl)cc2)OCCCC[C@H](C)Oc2ccc(NC(=O)Nc3ccc(C(F)(F)F)cc3)cc2C1=O	1	nt	36*
Cc1ccc(S(=O)(=O)N[C@@H]2CC[C@@H](CCNC(=O)C3CCOCC3)O[C@H]2CO)cc1	0	2	21*
O=C(Cn1c(CO)nc2ccccc21)NCCc1ccc(F)cc1	0	-6	-2
C[C@@H]1CN([C@H](C)CO)C(=O)c2cc(-c3cccnc3)cnc2O[C@H]1CN(C)Cc1ccc(-c2ccccc2)cc1	0	2	-5
CC(OC(=O)c1cccc(S(=O)(=O)N2CCCCC2)c1)C(=O)NCC1CCCCC1 (stereo not drawn)	0	-5	-7
O=C(O)C1=C[C@H](C2CC2)C[C@H](OCc2ccc(CO)cc2)O1	1	-3	22*!
CC1=C(/C=C/C(C)=N\NC(=O)c2ccncc2)C(C)(C)CCC1	nt	4	3
O=C(NCc1ccccc1Br)c1cccs1	0	1	8
C[C@@H]1CN([C@H](C)CO)C(=O)c2cccc(NC(=O)C3CC3)c2O[C@@H]1CN(C)C(=O)Nc1ccc(F)cc1	1	-1	12
COc1ccc2c3c([nH]c2c1)[C@@H](CO)NCC31CCN(C(=O)C2CCCC2)CC1	0	8	78*
CCOc1ccccc1N1CCN(C(=O)CN2C(=O)NC3(CCCC3)C2=O)CC1	0	-4	-5
CC(=O)NCCNC(=O)CNC(=O)c1ccc(Cl)cc1	0	nt	nt
CC(C)(CC(=O)O)CC(=O)O	0	-4	5
CCCc1nc2nc(C)c(NS(=O)(=O)c3ccc4c(c3)CCCC4)c(=O)n2[nH]1	nt	0	-10
O=C(Cc1ccccc1)N1CC(=O)N2[C@H](CO)[C@@H](c3ccc(C#Cc4ccccc4)cc3)[C@H]2C1	0	-3	1
CC(C(=O)NCc1cccs1)N1C(=O)c2ccccc2C1=O (stereo not drawn)	nt	19*	nt
O=C(c1[nH]c(C(F)(F)F)nc1-c1ccccc1)N1CCN(CCN2CCOCC2)CC1	0	5	-3
COc1ccccc1N1CCN(C(=O)c2cc(S(=O)(=O)N3CCCCC3)ccc2C)CC1	0	7	34*
CN(C)CCCCCCNC(=O)[C@@H]1C[C@@H]2C(=O)NCC(=O)N2[C@@H]1c1cccc(OCCO)c1	nt	18*	10

Source: PubChem (Broad Institute)
